According to ChEMBL document CHEMBL4145451, “1,3,5-triazaspiro[5.5]undeca-2,4-dienes as selective Mycobacterium tuberculosis dihydrofolate reductase inhibitors with potent whole cell activity” (Eur J Med Chem, 2018):

Key:
[1] = tested on: Mycobacterium tuberculosis; assay: Antimycobacterial activity against Mycobacterium bovis BCG at 25 uM after 10 days by broth dilution method relative to control; format: functional, variant bovis BCG
[2] = tested on: Mycobacterium tuberculosis; assay: Antimycobacterial activity against Mycobacterium bovis BCG after 10 days by broth dilution method; format: functional; details: variant bovis BCG, 240 h
How it was run: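 Broth microdilution. Mid-log cultures (OD600 0.4–0.6) were diluted and added to 2-fold serial compound dilutions in DMSO, giving a final 5 × 10^5 CFU/mL in 7H9-albumin-dextrose-catalase-glycerol-Tween 80. Plates were sealed and incubated at 37 °C for 10 days with shaking at 80 rpm. OD600 was read; MIC50 and MIC90 are the lowest concentrations giving 50% and 90% growth inhibition. Rifampicin and DMSO served as controls. Means of 3 independent experiments.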

[3] = tested on: Mycobacterium tuberculosis; assay: Ratio of MIC90 for Mycobacterium bovis BCG over-expressing DHFR to MIC90 for Mycobacterium bovis BCG; format: functional, variant bovis BCG

| SMILES | Activity [1] [%] | MIC50 [2] [µM] | MIC90 [2] [µM] | Ratio [3] |
| --- | --- | --- | --- | --- |
| Cl.NC1=NC2(CCCCC2)N(c2ccc(OCc3cn(CCCc4ccccc4)nn3)cc2)C(N)=N1 | 67.8 | 20.7 | > 100 | – |
| Cl.NC1=NC2(CCCCC2)N(Cc2cn(CCCc3ccccc3)nn2)C(N)=N1 | 5.4 | – | – | – |
| Cl.NC1=NC2(CCCCC2)N(c2ccc(OCc3cn(CCCCOc4ccc5ccc(=O)oc5c4)nn3)cc2)C(N)=N1 | 92.1 | 0.01 to 0.02 | 0.1 | 25 - 30 |
| Cl.NC1=NC2(CCCCC2)N(Cc2cn(CCCOc3ccc4ccc(=O)oc4c3)nn2)C(N)=N1 | 7.8 | – | – | – |
| Cl.NC1=NC2(CCCCC2)N(c2ccc(OCc3cn(CCOc4ccc5ccc(=O)oc5c4)nn3)cc2)C(N)=N1 | 84.8 | 0.2 | 1.56 | – |
| Cl.NC1=NC2(CCCCC2)N(Cc2cn(CCc3ccccc3)nn2)C(N)=N1 | 4.7 | – | – | – |
| Cl.NC1=NC2(CCCCC2)N(Cc2cn(CC(=O)c3ccccc3)nn2)C(N)=N1 | 3.4 | – | – | – |
| Cl.NC1=NC2(CCCCC2)N(Cc2cn(CCOc3ccc4ccc(=O)oc4c3)nn2)C(N)=N1 | 5.8 | – | – | – |
| Cl.NC1=NC2(CCCCC2)N(c2ccc(OCc3cn(CCc4ccccc4)nn3)cc2)C(N)=N1 | 25.6 | – | – | – |
| Cl.NC1=NC2(CCCCC2)N(c2ccc(OCc3cn(CC(=O)c4ccccc4)nn3)cc2)C(N)=N1 | 12.8 | – | – | – |
| Cl.NC1=NC2(CCCCC2)N(Cc2cn(CCCCCOc3ccc4oc(=O)ccc4c3)nn2)C(N)=N1 | 6.7 | – | – | – |
| Cl.NC1=NC2(CCCCC2)N(c2ccc(OCc3cn(CCCOc4ccc5ccc(=O)oc5c4)nn3)cc2)C(N)=N1 | 88.4 | 0.02 | 0.2 | 25 - 30 |
| Cl.NC1=NC2(CCCCC2)N(c2ccc(OCc3cn(Cc4ccccc4)nn3)cc2)C(N)=N1 | 61.7 | 19.2 | > 100 | – |
| Cl.NC1=NC2(CCCCC2)N(Cc2cn(Cc3ccccc3)nn2)C(N)=N1 | 4.5 | – | – | – |
| Nc1ccc(C(=O)O)c(O)c1 [AMINOSALICYLIC ACID] | – | – | – | 16 |
